Measured values reported in ChEMBL document CHEMBL1157379, “Transcriptional response of Candida parapsilosis following exposure to farnesol” (2007).
Activity calls are given as the source filed them. The rule behind the calls is not given here.

Tests used:
Candida parapsilosis [1] = assay: Antifungal activity against Candida parapsilosis CLIB214 assessed as growth inhibition at 50 uM added after 4 hrs of bacterial growth measured after 4 hrs; type: functional; settings: Lodderomyces parapsilosis, CLIB214, 4 h
Procedure, shortened: (§1)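 Overnight YPD culture at 30°C diluted to A600 0.2 in YPD. Farnesol added to 50 μM final at 2, 4, 6 or 8 h of growth (A600 about 0.8 at 4 h, 2.3 at 6 h, 6 at 8 h). Growth compared with methanol controls by A600 or cell counts.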

Candida parapsilosis [2] = assay: Decrease in HOS2 gene expression in Candida parapsilosis CLIB214 at 50 uM after 2 hrs by microarray based transcriptional profiling relative to control; type: functional
Procedure, shortened: (§2)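 Strain CLIB214 grown overnight in YPD at 30°C, diluted to A600 0.2 in fresh YPD at 30°C. After 4 h (A600 0.8), farnesol (40 mM methanol stock) added to 50 μM final, or an equal methanol volume as control; cells harvested 2 h later. RNA was accepted only with a 28S/18S ratio of 1.6–2.2. Cy3/Cy5-dCTP-labelled cDNA was made from 25 μg total RNA. Hybridisation was to duplicate-spotted 68-mer oligo arrays (3,849 genes) at 42°C for about 16 h. Six individual comparisons.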

Candida parapsilosis [3] = assay: Antifungal activity against Candida parapsilosis CLIB214 assessed as growth inhibition in presence of 10% fetal calf serum at 30 degC; type: functional, organism-based
Procedure, shortened: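 YPD cultures started at A600 0.2, supplemented with 10% (vol/vol) fetal calf serum, and grown at 30°C or 37°C. Farnesol added with the serum. Growth monitored by A600 or cell counting.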

Candida parapsilosis [4] = assay: Decrease in STE23 gene expression in Candida parapsilosis CLIB214 at 50 uM after 2 hrs by microarray based transcriptional profiling relative to control; type: functional; procedure, shortened: as §2
Candida parapsilosis [5] = assay: Increase in CGD gene ortholog accession number orf19.3501 expression in Candida parapsilosis CLIB214 at 50 uM after 2 hrs by microarray based transcriptional profiling relative to control; type: functional; procedure, shortened: as §2
Candida parapsilosis [6] = assay: Antifungal activity against Candida parapsilosis CLIB214 assessed as growth inhibition at 50 uM added after 2 hrs of bacterial growth measured after 4 hrs; type: functional; settings: Lodderomyces parapsilosis; procedure, shortened: as §1
Candida parapsilosis [7] = assay: Increase in ATP2 gene expression in Candida parapsilosis CLIB214 at 50 uM after 2 hrs by microarray based transcriptional profiling relative to control; type: functional; procedure, shortened: as §2
Candida parapsilosis [8] = assay: Increase in CDC20 gene expression in Candida parapsilosis CLIB214 at 50 uM after 2 hrs by microarray based transcriptional profiling relative to control; type: functional; procedure, shortened: as §2
Candida parapsilosis [9] = assay: Reduction in GCN3 gene expression in Candida parapsilosis CLIB214 by RT-PCR; type: functional
Procedure, shortened: (§3)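 Cultures in YPD at 30°C, diluted to A600 0.2; 50 μM farnesol (final) or methanol added at 4 h, RNA harvested 2 h later. RT-PCR: 95°C hot start 1 min 30 s, then 26 cycles (95°C 40 s, 55°C 2 min, 72°C 3 min), final 72°C 5 min; each gene signal normalized to ACT1.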

Candida parapsilosis [10] = assay: Increase in CGD gene ortholog accession number orf19.966 expression in Candida parapsilosis CLIB214 at 50 uM after 2 hrs by microarray based transcriptional profiling relative to control; type: functional
Procedure, shortened: (§4)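 Strain grown overnight in YPD at 30°C, diluted to A600 0.2 in YPD at 30°C; farnesol (40 mM methanol stock) added at 4 h (A600 0.8), final 50 μM; methanol-only control. Cells collected 2 h later for RNA. Labelled cDNA from 25 μg total RNA (Cy3/Cy5-dCTP) hybridized to 68-mer oligo arrays at 42°C ~16 h; six individual comparisons analysed statistically.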

Candida parapsilosis [11] = assay: Decrease in PGA55 gene expression in Candida parapsilosis CLIB214 at 50 uM after 2 hrs by microarray based transcriptional profiling relative to control; type: functional; procedure, shortened: as §2
Candida parapsilosis [12] = assay: Decrease in CGD gene ortholog accession number orf19.3603 expression in Candida parapsilosis CLIB214 at 50 uM after 2 hrs by microarray based transcriptional profiling relative to control; type: functional
Procedure, shortened: (§5)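 Cells in YPD at 30°C treated with 50 μM farnesol at 4 h, with a methanol control. RNA harvested 2 h later and kept only if 28S/18S ratio was 1.6–2.2 with no degradation. 25 μg total RNA oligo-dT primed and labeled with Cy3/Cy5-dCTP. Labeled cDNA hybridized about 16 h at 42°C to duplicate-spotted 68-mer oligo arrays. Six individual comparisons analyzed statistically.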

Candida parapsilosis [13] = assay: Decrease in CGD gene ortholog accession number orf19.672 expression in Candida parapsilosis CLIB214 at 50 uM after 2 hrs by microarray based transcriptional profiling relative to control; type: functional; procedure, shortened: as §2
Candida parapsilosis [14] = assay: Increase in KRE30 gene expression in Candida parapsilosis CLIB214 at 50 uM after 2 hrs by microarray based transcriptional profiling relative to control; type: functional; procedure, shortened: as §4
Candida parapsilosis [15] = assay: Effect on membrane lipid localization in ERG9 gene expression in Candida parapsilosis CLIB214 assessed as growing bud tip staining at 50 uM after 1 hr by filipin staining; type: functional
Procedure, shortened: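 Cultures grown overnight in YPD at 30°C, diluted to A600 0.2, and given farnesol to 50 μM final (methanol for controls) after 4 h of growth. Cells collected 1 h later, PBS-washed, and stained 10 min at room temperature with 100 μg ml−1 filipin in water. Scored by fluorescence microscopy (excitation 360–370 nm, emission 420–460 nm) as bud-tip versus uniform sterol staining.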

Candida parapsilosis [16] = assay: Effect on GAD1 gene expression in Candida parapsilosis CLIB214 by microarray based transcriptional profiling; type: functional, organism-based; procedure, shortened: as §2
Candida parapsilosis [17] = assay: Antifungal activity against Candida parapsilosis CLIB214 assessed as growth inhibition at 50 uM added 4 hrs after […] growth within 2 hrs by cell counting method; type: functional, organism-based
Procedure, shortened: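 C. parapsilosis CLIB214 grown overnight in YPD at 30°C, diluted to A600 0.2 in fresh YPD, grown 4 h (A600 0.8), then farnesol added at final 10, 20, 50 or 100 μM from a 40 mM methanol stock. Methanol-only controls. Growth followed by A600 or by cell counting with a particle counter.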

Candida parapsilosis [18] = assay: Increase in GRP2 gene expression in Candida parapsilosis CLIB214 by RT-PCR; type: functional, organism-based; procedure, shortened: as §3
Candida parapsilosis [19] = assay: Decrease in CGD gene ortholog accession number orf19.6744 expression in Candida parapsilosis CLIB214 at 50 uM after 2 hrs by microarray based transcriptional profiling relative to control; type: functional; procedure, shortened: as §2
Candida parapsilosis [20] = assay: Antifungal activity against Candida parapsilosis CLIB214 assessed as reduction of biofilm formation at 100 uM added 4 hrs after […] growth by crystal violet assay; type: functional; parameters: scale not given: the % may be the effect or the level left
Procedure, shortened: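 Cells grown overnight in YNB, diluted to A600 1, and left to adhere 2 h at 37°C. Nonadherent cells washed off with PBS, then fresh YNB added and plates incubated 24 h at 37°C. Biofilms stained with 0.1% crystal violet for 15 min at 30°C, destained 4 h in 33% acetic acid, and read at A570.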

Candida parapsilosis [21] = assay: Decrease in ARG11 gene expression in Candida parapsilosis CLIB214 at 50 uM after 2 hrs by microarray based transcriptional profiling relative to control; type: functional; procedure, shortened: as §5
Candida parapsilosis [22] = assay: Increase in KEX2 gene expression in Candida parapsilosis CLIB214 at 50 uM after 2 hrs by microarray based transcriptional profiling relative to control; type: functional; procedure, shortened: as §4

CC(C)=CCC/C(C)=C/CC/C(C)=C/CO [FARNESOL]
inhibition at 50 µM (Candida parapsilosis [1]): 83%
fold change (FC) (Candida parapsilosis [2]): 2.62
Activity (Candida parapsilosis [3]): inactive
fold change (FC) (Candida parapsilosis [4]): 2.13
fold change (FC) (Candida parapsilosis [5]): 1.63
inhibition at 50 µM (Candida parapsilosis [6]): 71%
fold change (FC) (Candida parapsilosis [7]): 2.16
fold change (FC) (Candida parapsilosis [8]): 1.51
fold change (FC) (Candida parapsilosis [9]): 1.54
fold change (FC) (Candida parapsilosis [10]): 1.6
fold change (FC) (Candida parapsilosis [11]): 1.76
fold change (FC) (Candida parapsilosis [12]): 1.92
fold change (FC) (Candida parapsilosis [13]): 1.77
fold change (FC) (Candida parapsilosis [14]): 2.24
Activity (Candida parapsilosis [15]): 18%
Activity (Candida parapsilosis [16]): inactive
Activity (Candida parapsilosis [17]): Active
Activity (Candida parapsilosis [18]): Active
fold change (FC) (Candida parapsilosis [19]): 1.66
Activity (Candida parapsilosis [20]): 30%
fold change (FC) (Candida parapsilosis [21]): 1.56
fold change (FC) (Candida parapsilosis [22]): 1.57
